Holding throughout (type): functional
For experiment [1], the system named is Escherichia coli. In words: Antimicrobial activity against Escherichia coli J5 by Etest method. Put shortly: (§1)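 MICs read from Etest strips on Müller-Hinton agar, in μg/ml. E. coli ATCC 25922 served as the QC strain. Susceptible or resistant calls followed CLSI clinical breakpoints or EUCAST epidemiological cutoffs for cefotaxime, ceftazidime, ceftiofur, cefoxitin and cefuroxime.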

The subject of another experiment is Salmonella enterica. In words: Antimicrobial activity against Salmonella enterica serotype Virchow 3464b by Etest method. Put shortly: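 MIC determined by Etest strips on Müller-Hinton agar; E. coli ATCC 25922 used as the quality-control strain. Donor strain grown aerobically in brain heart infusion. Susceptible/resistant categories assigned from CLSI clinical breakpoints or EUCAST epidemiological cutoffs for cefotaxime, ceftazidime, ceftiofur, cefoxitin and cefuroxime. MICs expressed in μg/ml.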

In experiment [2] the test system is Escherichia coli. Description: Antimicrobial activity against Escherichia coli J5 transconjugants expressing beta lactamase CTX-M-9 isolated from human flora associated C3H rat infected with Salmonella enterica serotype Virchow by Etest method. The essentials:
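Etest MICs on Müller-Hinton agar, in μg/ml, with ATCC 25922 as QC. E. coli J5 transconjugants were isolated from feces of HFA C3H rats inoculated intragastrically with 8 log10 CFU J5, then Virchow donor 2 h later, and given sterile water by gavage instead of antibiotic. Isolates were selected on Drigalski agar with 250 μg/ml rifampin and 4 μg/ml cefixime and confirmed as J5 carrying blaCTX-M-9 by PCR/PFGE.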

Experiment [3] concerns Escherichia coli. In words: Antimicrobial activity against Escherichia coli J5 transconjugants expressing beta lactamase CTX-M-9 isolated from human flora associated C3H rat infected with Salmonella enterica serotype Virchow and treated with Cefixime-cluvulanic acid by Etest method.
Experiment [4] has as its system Escherichia coli. Description: Antimicrobial activity against Escherichia coli J5 transconjugants expressing beta lactamase CTX-M-9 isolated from human flora associated C3H rat infected with Salmonella enterica serotype Virchow and treated with Cefixime by Etest method. Put shortly: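 Etest MICs on Müller-Hinton agar, in μg/ml, with ATCC 25922 as QC. Isolates were fecal E. coli J5 transconjugants from human flora-associated C3H rats coinoculated orally with 8 log10 CFU J5, then Virchow donor, and gavaged with cefixime 4 mg/kg twice daily for 8 days. Isolates were picked on Drigalski agar with 250 μg/ml rifampin plus 4 μg/ml cefixime and confirmed by PCR/PFGE and blaCTX-M-9 PCR.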

In experiment [5] the test system is Escherichia coli. In words: Antimicrobial activity against Escherichia coli ATCC 25922 by Etest method. The essentials: as §1

Values after ≈ are worked out from the molar mass of the structure shown.

Take `CC1(C)S[C@@H]2[C@H](NC(=O)[C@H](N)c3ccccc3)C(=O)N2[C@H]1C(=O)O` [AMPICILLIN]: the MIC in the experiment with Escherichia coli [1] came out at 4 µg/mL (≈ 11.4 µM); against Salmonella enterica, 128 µg/mL (≈ 366 µM); with Escherichia coli [2] it was 16 µg/mL (≈ 45.8 µM); in the experiment on Escherichia coli [3], 16 µg/mL (≈ 45.8 µM); with Escherichia coli [4] it was 16 µg/mL (≈ 45.8 µM); with Escherichia coli [5] it was 4 µg/mL (≈ 11.4 µM).

Regarding `C=CC1=C(C(=O)O)N2C(=O)[C@@H](NC(=O)/C(=N\OCC(=O)O)c3csc(N)n3)[C@H]2SC1` [CEFIXIME], the MIC against Escherichia coli [1] was determined as 0.125 µg/mL (≈ 0.276 µM); in the experiment with Salmonella enterica it was 8 µg/mL (≈ 17.6 µM); in the experiment with Escherichia coli [2], 8 µg/mL (≈ 17.6 µM); in the experiment on Escherichia coli [3], 8 µg/mL (≈ 17.6 µM); against Escherichia coli [4], 8 µg/mL (≈ 17.6 µM); against Escherichia coli [5] it was 0.125 µg/mL (≈ 0.276 µM).

In the case of `CO/N=C(\C(=O)N[C@@H]1C(=O)N2C(C(=O)O)=C(COC(C)=O)CS[C@H]12)c1csc(N)n1` [CEFOTAXIME], the MIC is 0.03 µg/mL (≈ 0.0659 µM) against Escherichia coli [1]; greater than 8 µg/mL with Salmonella enterica; 0.5 µg/mL (≈ 1.1 µM) in the experiment with Escherichia coli [2]; 0.5 µg/mL (≈ 1.1 µM) against Escherichia coli [3]; 0.5 µg/mL (≈ 1.1 µM) with Escherichia coli [4]; 0.03 µg/mL (≈ 0.0659 µM) in the experiment on Escherichia coli [5].

Take `CO[C@@]1(NC(=O)Cc2cccs2)C(=O)N2C(C(=O)O)=C(COC(N)=O)CS[C@@H]21` [CEFOXITIN]: the minimal inhibitory concentration (MIC) in the experiment on Escherichia coli [1] came out at 4 µg/mL (≈ 9.36 µM); against Salmonella enterica it was 16 µg/mL (≈ 37.4 µM); against Escherichia coli [2], 8 µg/mL (≈ 18.7 µM); against Escherichia coli [3] it was 16 µg/mL (≈ 37.4 µM); against Escherichia coli [4], 16 µg/mL (≈ 37.4 µM); in the experiment on Escherichia coli [5], 4 µg/mL (≈ 9.36 µM).

Consider `CC(C)(O/N=C(\C(=O)N[C@@H]1C(=O)N2C(C(=O)[O-])=C(C[n+]3ccccc3)CS[C@H]12)c1csc(N)n1)C(=O)O` [CEFTAZIDIME], for which the MIC against Escherichia coli [1] was determined as 0.125 µg/mL (≈ 0.229 µM); in the experiment with Salmonella enterica it was 8 µg/mL (≈ 14.6 µM); in the experiment on Escherichia coli [2] it was 1 µg/mL (≈ 1.83 µM); against Escherichia coli [3], 1 µg/mL (≈ 1.83 µM); in the experiment with Escherichia coli [4] it was 1 µg/mL (≈ 1.83 µM); against Escherichia coli [5], 0.125 µg/mL (≈ 0.229 µM).

Take `CO/N=C(\C(=O)N[C@@H]1C(=O)N2C(C(=O)O)=C(CSC(=O)c3ccco3)CS[C@H]12)c1csc(N)n1` [CEFTIOFUR]: the MIC with Escherichia coli [1] is 0.25 µg/mL (≈ 0.477 µM); against Salmonella enterica it was greater than 8 µg/mL; in the experiment on Escherichia coli [2] it was 1 µg/mL (≈ 1.91 µM); against Escherichia coli [3], 1 µg/mL (≈ 1.91 µM); with Escherichia coli [4], 1 µg/mL (≈ 1.91 µM); against Escherichia coli [5], 0.25 µg/mL (≈ 0.477 µM).

On to `CO/N=C(\C(=O)N[C@@H]1C(=O)N2C(C(=O)O)=C(COC(N)=O)CS[C@H]12)c1ccco1` [CEFUROXIME], for which the MIC is 2 µg/mL (≈ 4.71 µM) in the experiment with Escherichia coli [1]; greater than 32 µg/mL against Salmonella enterica; 16 µg/mL (≈ 37.7 µM) against Escherichia coli [2]; 16 µg/mL (≈ 37.7 µM) in the experiment on Escherichia coli [3]; 8 µg/mL (≈ 18.9 µM) in the experiment on Escherichia coli [4]; 2 µg/mL (≈ 4.71 µM) in the experiment with Escherichia coli [5].

Regarding `CCn1cc(C(=O)O)c(=O)c2ccc(C)nc21` [NALIDIXIC ACID], the MIC against Escherichia coli [1] stood at 4 µg/mL (≈ 17.2 µM); in the experiment on Salmonella enterica, 256 µg/mL (≈ 1100 µM); with Escherichia coli [2], 4 µg/mL (≈ 17.2 µM); in the experiment on Escherichia coli [3] it was 4 µg/mL (≈ 17.2 µM); with Escherichia coli [4] it was 4 µg/mL (≈ 17.2 µM); in the experiment on Escherichia coli [5], 4 µg/mL (≈ 17.2 µM).

With `CO[C@H]1/C=C/O[C@@]2(C)Oc3c(C)c(O)c4c(O)c(c(/C=N/N5CCN(C)CC5)c(O)c4c3C2=O)NC(=O)/C(C)=C\C=C\[C@H](C)[C@H](O)[C@@H](C)[C@@H](O)[C@@H](C)[C@H](OC(C)=O)[C@@H]1C` [RIFAMPIN], the MIC in the experiment with Escherichia coli [1] is greater than 512 µg/mL; against Salmonella enterica it was 4 µg/mL (≈ 4.86 µM); against Escherichia coli [2] it was greater than 512 µg/mL; in the experiment with Escherichia coli [3], greater than 512 µg/mL; in the experiment on Escherichia coli [4] it was greater than 512 µg/mL; in the experiment on Escherichia coli [5] it was 4 µg/mL (≈ 4.86 µM).

With `CN[C@@H]1[C@H](O[C@H]2[C@H](O[C@H]3[C@H](O)[C@@H](O)[C@H](N=C(N)N)[C@@H](O)[C@@H]3N=C(N)N)O[C@@H](C)[C@]2(O)C=O)O[C@@H](CO)[C@H](O)[C@H]1O` [STREPTOMYCIN], the MIC was determined as 2 µg/mL (≈ 3.44 µM) against Escherichia coli [1]; 128 µg/mL (≈ 220 µM) against Salmonella enterica; 2 µg/mL (≈ 3.44 µM) against Escherichia coli [2]; 2 µg/mL (≈ 3.44 µM) in the experiment on Escherichia coli [3]; 2 µg/mL (≈ 3.44 µM) against Escherichia coli [4]; 2 µg/mL (≈ 3.44 µM) in the experiment on Escherichia coli [5].

`Cc1cc(NS(=O)(=O)c2ccc(N)cc2)no1` [SULFAMETHOXAZOLE]: the minimum inhibitory concentration (MIC) with Escherichia coli [1] was 8 µg/mL (≈ 31.6 µM); in the experiment with Salmonella enterica it was greater than 512 µg/mL; in the experiment on Escherichia coli [2], 4 µg/mL (≈ 15.8 µM); in the experiment on Escherichia coli [3] it was 4 µg/mL (≈ 15.8 µM); in the experiment on Escherichia coli [4], 4 µg/mL (≈ 15.8 µM); against Escherichia coli [5] it was 8 µg/mL (≈ 31.6 µM).

On to `CN(C)[C@@H]1C(O)=C(C(N)=O)C(=O)[C@@]2(O)C(O)=C3C(=O)c4c(O)cccc4[C@@](C)(O)[C@H]3C[C@@H]12` [TETRACYCLINE], for which the minimum inhibitory concentration (MIC) against Escherichia coli [1] came out at 1 µg/mL (≈ 2.25 µM); in the experiment on Salmonella enterica it was 64 µg/mL (≈ 144 µM); with Escherichia coli [2], 2 µg/mL (≈ 4.5 µM); in the experiment with Escherichia coli [3] it was 4 µg/mL (≈ 9 µM); in the experiment with Escherichia coli [4], 2 µg/mL (≈ 4.5 µM); in the experiment on Escherichia coli [5], 1 µg/mL (≈ 2.25 µM).

Consider `COc1cc(Cc2cnc(N)nc2N)cc(OC)c1OC` [TRIMETHOPRIM], for which the minimal inhibitory concentration (MIC) against Escherichia coli [1] was 0.5 µg/mL (≈ 1.72 µM); against Salmonella enterica, greater than 64 µg/mL; against Escherichia coli [2] it was 0.5 µg/mL (≈ 1.72 µM); in the experiment on Escherichia coli [3], 1 µg/mL (≈ 3.44 µM); against Escherichia coli [4], 0.5 µg/mL (≈ 1.72 µM); against Escherichia coli [5], 0.5 µg/mL (≈ 1.72 µM).

The record behind these values is ChEMBL document CHEMBL1212773, “Transfer of plasmid-mediated CTX-M-9 from Salmonella enterica serotype Virchow to Enterobacteriaceae in human flora-associated rats treated with cefixime” (2010).
